In ChEMBL document CHEMBL1137054, “Synthesis of 5'-substituted fluoro-neplanocin A analogues: importance of a hydrogen bonding donor at 5'-position for the inhibitory activity of S-adenosylhomocysteine hydrolase” (Bioorg Med Chem Lett, 2004):

Experiments:
Col2 = assay: Concentration required for 50% inhibition of Col2 cell line (human colon carcinoma cells); type: functional, cell-based
Summary of the method: (§1)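 Cytotoxicity in cultured human cancer cells (Col2 colon carcinoma; A549 lung carcinoma). Cells were exposed to serial dilutions of compound, and the value is the concentration giving 50% survival.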

A549 = assay: Concentration required for 50% inhibition of A549 cell line (human lung carcinoma cells); type: functional, cell-based; summary of the method: as §1
Adenosylhomocysteinase = Adenosylhomocysteinase (Homo sapiens, UniProt P23526); assay: Inhibitory activity against enzyme S-adenosyl-homocysteine hydrolase of human placenta
Sequence of Adenosylhomocysteinase (P23526 whole entry): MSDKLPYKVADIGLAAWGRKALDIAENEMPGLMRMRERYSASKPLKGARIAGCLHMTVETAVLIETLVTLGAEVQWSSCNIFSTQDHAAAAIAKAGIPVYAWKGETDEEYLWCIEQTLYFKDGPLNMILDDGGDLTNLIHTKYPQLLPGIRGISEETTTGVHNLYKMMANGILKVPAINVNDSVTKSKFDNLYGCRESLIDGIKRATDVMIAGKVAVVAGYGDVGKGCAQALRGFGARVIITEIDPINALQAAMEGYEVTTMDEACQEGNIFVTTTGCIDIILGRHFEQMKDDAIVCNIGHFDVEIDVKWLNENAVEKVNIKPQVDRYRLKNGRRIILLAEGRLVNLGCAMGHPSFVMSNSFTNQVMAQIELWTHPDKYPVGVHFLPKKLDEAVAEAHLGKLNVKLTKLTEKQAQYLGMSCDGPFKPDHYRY

Compound	IC50 (Col2)	IC50 (A549)	IC50 (Adenosylhomocysteinase)
Nc1ncnc2c1ncn2[C@@H]1C(F)=C(CF)[C@@H](O)[C@H]1O	> 100 µM	> 100 µM	> 100 µM
NCC1=C(F)[C@@H](n2cnc3c(N)ncnc32)[C@H](O)[C@@H]1O	39.2 µM	42.8 µM	12.7 µM

Next, values leading:

IC50 (Col2)	IC50 (A549)	IC50 (Adenosylhomocysteinase)	Compound
> 100 µM	> 100 µM	97.3 µM	Nc1ncnc2c1ncn2[C@@H]1C(F)=C(CS)[C@@H](O)[C@H]1O
1.4 µM	4.6 µM	0.48 µM	Nc1ncnc2c1ncn2[C@@H]1C(F)=C(CO)[C@@H](O)[C@H]1O [FLUORO-NEPLANOCIN A]
35.9 µM	53 µM	> 100 µM	[N-]=[N+]=NCC1=C(F)[C@@H](n2cnc3c(N)ncnc32)[C@H](O)[C@@H]1O
